The test system of assay [1] is Streptococcus pneumoniae. Briefly: Inhibition of Streptococcus pneumoniae PBP1b assessed as residual activity at 1mM incubated for 60 mins prior to fluoresceyl-ampicillin labelling measured after 20 mins by SDS-PAGE analysis in the presence of triton X 100. The essentials:
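Assay A: purified S. pneumoniae PBP1b (0.7 µM) pre-incubated with inhibitor in 10 mM sodium phosphate pH 7.0, 60 min, 25 °C, 0.01% Triton X-100. Remaining active enzyme labelled with fluoresceyl-ampicillin (10 µM), 20 min; reaction stopped, run on SDS-PAGE, fluorescence of the band quantified as residual activity.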

For assay [2], the target named is T1, Penicillin-binding protein 2x (Streptococcus pneumoniae serotype 4 (strain ATCC BAA-334 / TIGR4)) (UniProt P14677).
T1 sequence (whole entry): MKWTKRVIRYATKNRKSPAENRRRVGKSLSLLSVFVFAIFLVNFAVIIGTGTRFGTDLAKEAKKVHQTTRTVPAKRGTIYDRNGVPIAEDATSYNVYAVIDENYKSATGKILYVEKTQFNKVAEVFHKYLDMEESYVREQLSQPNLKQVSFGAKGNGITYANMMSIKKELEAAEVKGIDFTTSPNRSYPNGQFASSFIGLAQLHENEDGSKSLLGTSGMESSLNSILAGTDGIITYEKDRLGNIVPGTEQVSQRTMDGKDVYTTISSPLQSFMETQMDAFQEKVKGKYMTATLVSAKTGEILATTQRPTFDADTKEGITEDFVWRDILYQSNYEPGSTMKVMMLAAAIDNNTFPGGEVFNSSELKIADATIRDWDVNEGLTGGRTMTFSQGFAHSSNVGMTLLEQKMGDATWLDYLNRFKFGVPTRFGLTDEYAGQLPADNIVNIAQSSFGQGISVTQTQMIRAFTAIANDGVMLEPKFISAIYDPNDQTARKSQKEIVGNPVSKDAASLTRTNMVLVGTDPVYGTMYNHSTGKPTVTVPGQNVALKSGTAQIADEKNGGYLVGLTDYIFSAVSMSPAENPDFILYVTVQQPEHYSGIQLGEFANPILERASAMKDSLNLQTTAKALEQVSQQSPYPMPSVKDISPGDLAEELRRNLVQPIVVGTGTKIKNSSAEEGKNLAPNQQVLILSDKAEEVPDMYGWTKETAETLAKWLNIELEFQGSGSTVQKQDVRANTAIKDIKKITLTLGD
In words: Inhibition of penicillin-resistant Streptococcus pneumoniae 5204 PBP2x using S2d as substrate assessed as residual activity at 1 mM incubated for 4 hrs prior to substrate addition by DNTB-based spectrophotometry in the presence of triton X 100.

Assay [3] deals with Enterococcus faecium. Briefly: Inhibition of penicillin-resistant Enterococcus faecium PBP5fm assessed as residual activity at 1 mM incubated for 4 hrs prior to prior to fluoresceyl-ampicillin labelling measured after 20 mins by SDS-PAGE analysis.
For assay [4], the system named is Streptococcus pneumoniae. Briefly: Inhibition of Streptococcus pneumoniae PBP1b using PATP thioester as substrate assessed as residual activity at 100 uM incubated for 60 mins prior to substrate addition by DNTB-based spectrophotometry in the presence of triton X 100. The essentials:
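Assay B: S. pneumoniae PBP1b (0.2 µM) pre-incubated with inhibitor 60 min at 25 °C in 10 mM sodium phosphate pH 7.0, 100 mM D-alanine, 0.01 mg/mL BSA, 0.01% Triton X-100. Residual activity from initial rates of PATP thioester (5 mM) hydrolysis with DTNB (1.0 mM); IC50 by non-linear regression of residual activity across concentrations.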

Assay [5] addresses D-alanyl-D-alanine carboxypeptidase (Actinomadura sp. R39) (UniProt P39045). In words: Inhibition of Actinomadura sp. R39 PBP using S2d as substrate assessed as residual activity at 1 mM incubated for 60 mins prior to substrate addition by DTNB-based spectrophotometry in presence of triton X 100. An outline of the steps: (§1)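 R39 (Actinomadura, prepared per Granier), 3.5 nM, pre-incubated with inhibitor 60 min at 25 °C in 10 mM sodium phosphate pH 7.2, 100 mM NaCl, 100 mM D-alanine, 0.01 mg/mL BSA; inhibitors from DMF stock, 1% DMF final. Residual activity from initial rate of S2d (1 mM) hydrolysis with DTNB (1 mM), read at 412 nm, corrected for spontaneous hydrolysis; triplicates, uninhibited control six replicates per plate.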

Assay [6] relates to Staphylococcus aureus. Briefly: Inhibition of penicillin-resistant Staphylococcus aureus PBP2a assessed as residual activity at 1 mM incubated for 4 hrs prior to prior to fluoresceyl-ampicillin labelling measured after 20 mins by SDS-PAGE analysis.
The target of assay [7] is T2, Penicillin-binding protein 2X (Streptococcus pneumoniae R6) (UniProt P59676).
T2 sequence (whole entry): T1 sequence (whole entry) with T385M
In words: Inhibition of penicillin-sensitive Streptococcus pneumoniae R6 PBP2x using S2d as substrate assessed as residual activity at 1 mM incubated for 60 mins prior to substrate addition by DTNB-based spectrophotometry in presence of triton X 100. The essentials:
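PBP2xR6 (0.09 µM) pre-incubated with inhibitor for 60 min at 25 °C in 10 mM sodium phosphate pH 7.0, 0.01 mg/mL BSA, with 0.01% Triton X-100. 1% DMF final. S2d (1 mM) and DTNB (1 mM) then added. Initial hydrolysis rate read at 412 nm. Triplicates. Uninhibited activity from six replicates per plate.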

Assay [8] addresses T2, Penicillin-binding protein 2X (Streptococcus pneumoniae R6). Briefly: Inhibition of penicillin-sensitive Streptococcus pneumoniae R6 PBP2x using S2d as substrate assessed as residual activity at 1 mM incubated for 60 mins prior to substrate addition by DTNB-based spectrophotometry. An outline of the steps: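 S. pneumoniae PBP2x-R6, 0.09 µM, pre-incubated with inhibitor in 10 mM sodium phosphate pH 7.0 with 0.01 mg/mL BSA, 60 min, 25 °C; 1% DMF final. S2d (1 mM) plus DTNB (1 mM) then added; residual activity taken from initial hydrolysis rate at 412 nm, corrected for spontaneous hydrolysis; triplicates, six no-inhibitor controls per plate.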

In assay [9] the target is T1, Penicillin-binding protein 2x (Streptococcus pneumoniae serotype 4 (strain ATCC BAA-334 / TIGR4)). In words: Inhibition of penicillin-resistant Streptococcus pneumoniae 5204 PBP2x using S2d as substrate assessed as residual activity at 1 mM incubated for 4 hrs prior to substrate addition by DNTB-based spectrophotometry.
Assay [10] has as its target D-alanyl-D-alanine carboxypeptidase (Actinomadura sp. R39) (UniProt P39045). Briefly: Inhibition of Actinomadura sp. R39 PBP using S2d as substrate assessed as residual activity at 1 mM incubated for 60 mins prior to substrate addition by DTNB-based spectrophotometry. The essentials:
as §1

Assay [11] deals with T3, D-alanyl-D-alanine carboxypeptidase (Actinomadura sp. R39, UniProt P39045). In words: Inhibition of Actinomadura sp. R39 PBP using S2d as substrate incubated for 60 mins prior to substrate addition by DTNB-based spectrophotometry. An outline of the steps: (§2)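 PBP purified per earlier method. Pre-incubation: enzyme with inhibitor (DMF stock, 1% DMF final) at 25 °C for 60 min. Buffer for R39 (3.5 nM): 10 mM sodium phosphate pH 7.2, 100 mM NaCl, 100 mM D-alanine, 0.01 mg/mL BSA. Buffer for PBP2xR6: 10 mM sodium phosphate pH 7.0, 0.01 mg/mL BSA. S2d (1 mM) and DTNB (1 mM) then added. Initial hydrolysis rate read at 412 nm. Triplicates. IC50 by non-linear regression of residual activity over a concentration range, with 0.01% Triton X-100.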
T3 sequence (P39045 whole entry): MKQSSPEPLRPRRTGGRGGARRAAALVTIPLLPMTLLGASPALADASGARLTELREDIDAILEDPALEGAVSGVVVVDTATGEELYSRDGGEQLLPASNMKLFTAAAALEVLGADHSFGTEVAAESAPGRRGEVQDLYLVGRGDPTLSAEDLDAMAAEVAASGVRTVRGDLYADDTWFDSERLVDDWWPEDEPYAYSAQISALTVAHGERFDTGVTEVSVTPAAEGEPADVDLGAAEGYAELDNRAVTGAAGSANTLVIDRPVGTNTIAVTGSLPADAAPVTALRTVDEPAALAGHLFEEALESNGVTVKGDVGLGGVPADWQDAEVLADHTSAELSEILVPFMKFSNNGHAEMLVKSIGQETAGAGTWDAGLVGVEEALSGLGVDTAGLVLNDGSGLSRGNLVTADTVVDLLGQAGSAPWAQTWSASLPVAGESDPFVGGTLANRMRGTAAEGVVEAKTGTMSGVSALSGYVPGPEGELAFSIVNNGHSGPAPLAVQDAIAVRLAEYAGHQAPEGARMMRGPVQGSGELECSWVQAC

Assay [12] deals with T4, Penicillin-binding protein 2X (Streptococcus pneumoniae R6, UniProt P59676).
T4 sequence (P59676 whole entry): T1 sequence (whole entry) with T385M
In words: Inhibition of penicillin-sensitive Streptococcus pneumoniae R6 PBP2x using S2d as substrate incubated for 60 mins prior to substrate addition by DTNB-based spectrophotometry. The essentials:
as §2

The target in assay [13] is T3, D-alanyl-D-alanine carboxypeptidase. In words: Binding affinity to Actinomadura sp. R39 PBP.

Each structure is given as a SMILES string. Residue numbers refer to the chain shown, from its start.

Chain of D-alanyl-D-alanine carboxypeptidase (Actinomadura sp. R39) (P39045 whole entry): as above

Consider `COc1ccc(C(=O)NCB(O)O)c(OC)c1`, for which the Activity in assay [1] came to 18%; in assay [2], 97%; in assay [3], 86%; in assay [4], 76%; in assay [5], 69%; in assay [6], 91%. In addition, the Activity in [7] came to 69%.

`O=C(NCB(O)O)c1ccc(Cl)cc1`: the Activity in assay [8] was determined as 89%; in [9], 101%; in assay [1], 29%; in [3], 93%; in [4], 70%; in [10], 73%. For the same compound, the Activity in assay [6] was 100%.

With `O=C(NCB(O)O)c1ccccc1C(F)(F)F`, the Activity in [8] is 44%; in assay [9], 109%; in [1] it was 69%; in assay [10], 5%. Further, the IC50 (in general, the concentration needed to halve the response being measured) turned out to be 15 µM in assay [11] and 481 µM in [12].

As to `O=C(NCB(O)O)c1ccccc1F`, the Activity in assay [8] amounted to 56%; in assay [2], 106%; in assay [3], 83%; in [4], 14%; in [10], 30%; in assay [6] it was 88%. The IC50 in assay [11] came out at 505 µM.

With `O=C(CCC1CCCC1)NCB(O)O`, the Activity in assay [8] was found to be 79%; in [1] it was 59%; in assay [2] it was 98%; in assay [3], 85%; in assay [10], 71%; in assay [6] it was 100%.

Regarding `COc1ccc(C(=O)NCB(O)O)cc1`, the Activity in [8] came out at 81%; in assay [9] it was 94%; in assay [1], 38%; in assay [3] it was 81%; in assay [4], 82%; in [10], 50%. The Activity in [6] stood at 92%.

As for `NCB(O)O`, in assay [10], the Activity was 99%.

As for `COc1ccc(C(=O)NCB(O)O)cc1OC`, the Activity in assay [8] turned out to be 82%; in assay [1], 90%; in assay [2], 98%; in assay [3], 78%; in assay [10], 81%; in assay [6] it was 75%.

For `O=C(Cc1ccccc1[N+](=O)[O-])NCB(O)O`, the Activity in assay [8] stood at 31%; in assay [9], 86%; in assay [3] it was 84%; in [4], 52%; in assay [10] it was 52%; in assay [6], 85%. In assay [12], this compound yielded an IC50 of 339 µM.

With `O=C(Cc1ccccc1Cl)NCB(O)O`, the Activity in [8] was determined as 26%; in assay [9], 90%; in assay [1] it was 24%; in [3], 88%; in assay [4] it was 96%; in assay [10], 57%. In [6], the Activity came out at 77%. Besides, in [12], the IC50 stood at 649 µM.

On to `O=C(NCB(O)O)c1cccs1`, for which the Activity amounted to 73% in assay [5] and 66% in assay [7].

Take `O=C(NCB(O)O)c1ccccc1[N+](=O)[O-]`: in assay [13], the affinity corresponds to a Ki of 0.36 µM. For the same compound, the IC50 turned out to be 0.6 µM in [11] and 138 µM in assay [12]. For the same compound, the Activity in assay [2] was determined as 108%; in assay [3], 88%; in assay [4], 24%; in assay [5] it was 0%; in assay [6] it was 92%; in [7] it was 21%.

For `O=C(Cc1ccc(Cl)cc1)NCB(O)O`, the Activity in assay [8] was 32%; in [1] it was 20%; in assay [2], 82%; in [3], 88%; in [4], 69%; in assay [10] it was 71%. The Activity in assay [6] turned out to be 89%. In assay [12], the IC50 was 376 µM.

Turning to `COc1cccc(OC)c1C(=O)NCC(=O)O`, in [10], the Activity is 87%.

For `O=C(NCB(O)O)c1ccccc1`, the Activity turned out to be 78% in assay [8]; 81% in assay [9]; 56% in assay [1]; 79% in assay [3]; 80% in assay [5]; 81% in [6].

Values taken from ChEMBL document CHEMBL2034818, “Synthesis and evaluation of boronic acids as inhibitors of Penicillin Binding Proteins of classes A, B and C” (Bioorg Med Chem, 2012).
